According to ChEMBL document CHEMBL1134635, “Aziridinyl quinone antitumor agents based on indoles and cyclopent[b]indoles: structure-activity relationships for cytotoxicity and antitumor activity” (2001):

Legend:
B16 [1] = assay: Treated over control values(T/C) were measured at day 25 by B16 melanoma syngraft assay at 3 mg/kg/day on day 5 after sc tumor implantation of 10 E(5) cells; type: functional, Mus musculus; conditions: route subcutaneous
Outline: (§1)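 B16 melanoma syngraft in C57/bl mice, 10^5 cells implanted subcutaneously in the front flank on day 0. T/C recorded at day 25. Toxic means early lethality, or ≥50% lethality before any control deaths.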

Nucleic Acid = assay: % of DNA reductive alkylation determined by catalytic reduction of aziridinyl quinones in presence of 600 bp calf thymus DNA; type: functional; design: concentration or dose not given beside the values; conditions: Bos taurus
Outline: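 Calf thymus DNA (1-2 mg, sonicated to ~600 bp) in 0.05 M Tris pH 7.4 with Pd/C, quinone added at 5:1 base pair equivalents in DMSO. Degassed under argon, H2-purged 10 min, argon-purged, then 30 °C for 24 h anaerobically. Catalyst filtered off, DNA ethanol-precipitated twice, and alkylation quantified by absorbance at 550 nm (ε 800 M-1 cm-1).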

B16 [2] = assay: Treated over control values(T/C) were measured at day 25 by B16 melanoma syngraft assay at 5 mg/kg/day on day 9 after sc tumor implantation of 10 E(5) cells; type: functional, Mus musculus; conditions: route subcutaneous; outline: as §1
NCI-H460 [3] = assay: Concentration of the drug required for total growth inhibition against NSC H460 cell line.; type: functional; conditions: Homo sapiens, read-out: Log TGI (converted)
B16 [4] = assay: Treated over control values(T/C) were measured at day 25 by B16 melanoma syngraft assay at 2 mg/kg/day on day 1 after sc tumor implantation of 10 E(5) cells; type: functional, Mus musculus; conditions: route subcutaneous; outline: as §1
[5] = biological target: NAD(P)H dehydrogenase [quinone] 1 (Homo sapiens) (UniProt P15559); assay: The substrate specificity obtained from the ratio of Vmax to KM for human DT-diaphorase (from non-small-cell lung NCI-H460 cell line); type: cell-based
Outline: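 Recombinant human DT-diaphorase (from NCI-H460) at 1.4 × 10^-9 M final with 0.3 mM NADH in Tris buffer, quinone 1.3 × 10-6 to 6.7 × 10^-5 M final from a 4.0 mM DMSO stock. Both parts argon-purged 20 min and held at 30 °C 10 min, then mixed.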

[6] = system: Panel NCI-60 (60 carcinoma cell lines); assay: Cancer specificity was measured from the +/- value under average log LC50 60-cell line.; type: functional; conditions: Homo sapiens, read-out: Average log LC50 (converted)
NCI-H460 [7] = assay: Concentration of the drug required for 50% growth inhibition against NSC (non small cell) H460 cell line.; type: functional; conditions: Homo sapiens
NCI-H460 [8] = assay: Concentration required for 50% cell kill. against NSC H460 cell line.; type: functional; conditions: Homo sapiens; for CC50: read-out: Log LC50 (the source's name) (converted)
NCI-H460 [9] = assay: Concentration required for 50% growth inhibition against NSC (non small cell) H460 cell line.; type: functional; conditions: Homo sapiens
NCI-H460 [10] = assay: Concentration required for total growth inhibition against NSC H460 cell line.; type: functional; conditions: Homo sapiens, read-out: Log TGI (converted)
NCI-H460 [11] = assay: Concentration required for 50% cell kill against NSC H460 cell line.; type: functional; conditions: Homo sapiens, read-out: Log LC50 (the source's name) (converted)
[12] = system: Panel NCI-60 (60 carcinoma cell lines); assay: Cancer specificity was measured from the +/- value under average log LC50 NCI 60-cell line.; type: functional; conditions: Homo sapiens, read-out: Average log LC50 (converted)
[13] = system: Panel NCI-60 (60 carcinoma cell lines); assay: Cancer specificity was measured from the +/- value under average log LC50 60-cell line; type: functional; conditions: Homo sapiens, read-out: Average log LC50 (converted)

NAD(P)H dehydrogenase [quinone] 1 (Homo sapiens), sequence (P15559 whole entry): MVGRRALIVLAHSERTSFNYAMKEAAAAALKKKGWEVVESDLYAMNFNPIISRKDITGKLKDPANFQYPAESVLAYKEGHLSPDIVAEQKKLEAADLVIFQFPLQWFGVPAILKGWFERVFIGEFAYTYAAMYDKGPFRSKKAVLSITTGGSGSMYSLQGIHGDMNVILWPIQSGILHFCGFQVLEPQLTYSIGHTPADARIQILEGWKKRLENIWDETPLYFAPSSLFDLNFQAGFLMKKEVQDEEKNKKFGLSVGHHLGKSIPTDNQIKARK

SMILES	Activity (B16 [1]) [%]	Activity (Nucleic Acid) [%]	Activity (B16 [2]) [%]	TGI (NCI-H460 [3]) [µM]	Activity (B16 [4]) [%]	Ratio [5]	LC50 [6] [µM]	GI50 (NCI-H460 [7]) [µM]	further results
Cn1c(CO)c(CO)c2c1C(=O)C=C(N1CC1)C2=O	>50	3.8	>50	0.01	>50	302000	4.47	0.01	LC50 (NCI-H460 [8]): 0.01 µM
CC1=C(N2CC2)C(=O)c2[nH]c(C)c(C)c2C1=O	>50	–	>50	–	22	–	–	–	–
CC(=O)OC1CCc2c3c(n(C)c21)C(=O)C(N1CC1)=C(C)C3=O (stereo not given)	–	1.4	–	–	–	30000	–	–	–
CC1=C(N2CC2)C(=O)c2c(c(CO)c(CO)n2C)C1=O	–	0	>50	–	–	41700	–	–	GI50 (NCI-H460 [9]): 0.0389 µM; TGI (NCI-H460 [10]): 0.219 µM
CC(=O)OC1CCc2c1[nH]c1c2C(=O)C(C)=C(N2CC2)C1=O (stereo not given)	–	44	–	0.676	–	160000	21.4	0.112	LC50 (NCI-H460 [8]): 1.23 µM
CC(=O)OC1CCc2c1[nH]c1c2C(=O)C=C(N2CC2)C1=O (stereo not given)	–	29	>50	–	–	802000	–	–	–
O=C1C=C(N2CC2)C(=O)c2c1[nH]c(CO)c2CO	>50	16.7	>50	–	>50	587000	–	–	–
CC(=O)OC1CCc2c1[nH]c1c2C(=O)C(N2CC2)=C(C)C1=O (stereo not given)	–	21	–	–	–	65500	–	–	–
CC(=O)OC1CCc2c3c(n(C(C)=O)c21)C(=O)C(N1CC1)=C(C)C3=O (stereo not given)	15	9	15	0.437	37	56200	25.1	0.0832	LC50 (NCI-H460 [8]): 5.01 µM
CC(=O)OCc1[nH]c2c(c1COC(C)=O)C(=O)C(N1CC1)=CC2=O	–	43	–	–	–	172000	–	–	–
O=C1C=C(N2CC2)C(=O)c2c1[nH]c1c2CCC1O (stereo not given)	–	22.5	–	–	–	405000	–	–	CC50 (NCI-H460 [11]): 0.295 µM; GI50 (NCI-H460 [9]): 0.01 µM; TGI (NCI-H460 [10]): 0.102 µM; CC50 [12]: 2.19 µM
O=C1C(N2CC2)=CC(=O)c2c1[nH]c(CO)c2CO	–	3.4	–	1.15	–	274000	8.51	0.138	LC50 (NCI-H460 [8]): 11.7 µM
CC(=O)OC1CCc2c3c(n(C(C)=O)c21)C(=O)C=C(N1CC1)C3=O (stereo not given)	–	14	–	–	–	705000	–	–	–
CC(=O)OC1CCc2c3c(n(C(C)=O)c21)C(=O)C(C)=C(N1CC1)C3=O (stereo not given)	–	1.2	–	–	–	132000	–	–	–
CC(=O)OC1CCc2c1[nH]c1c2C(=O)C(N2CC2)=CC1=O (stereo not given)	–	34	–	–	–	651000	–	–	–
CCOC(=O)c1[nH]c2c(c1CO)C(=O)C=C(N1CC1)C2=O	–	2.2	–	4.07	–	–	–	1.58	CC50 [13]: 4.79 µM

SMILES	Activity (B16 [1]) [%]	Activity (Nucleic Acid) [%]	Activity (B16 [2]) [%]	TGI (NCI-H460 [3]) [µM]	Activity (B16 [4]) [%]	Ratio [5]	LC50 [6] [µM]	GI50 (NCI-H460 [7]) [µM]	further results
CC1=C(N2CC2)C(=O)c2[nH]c(CO)c(CO)c2C1=O	>50	4	>50	–	54	106000	–	–	–
CC(=O)OC1CCc2c3c(n(C(C)=O)c21)C(=O)C(N1CC1)=CC3=O (stereo not given)	>50	12	>50	–	50	234000	–	–	–
CC(=O)OCc1[nH]c2c(c1C)C(=O)C(N1CC1)=C(C)C2=O	>50	–	>50	–	47	–	–	–	–
CCOC(=O)c1[nH]c2c(c1COC(C)=O)C(=O)C(N1CC1)=CC2=O	–	91.2	–	0.17	–	722000	2.4	0.0372	CC50 (NCI-H460 [8]): 0.603 µM
CC1=C(N2CC2)C(=O)c2c(c3c(n2C)C(O)CC3)C1=O (stereo not given)	–	0.3	–	7.59	–	85500	100	1.26	LC50 (NCI-H460 [8]): 50.1 µM
CC1=C(N2CC2)C(=O)c2[nH]c3c(c2C1=O)CCC3O (stereo not given)	–	10	45	0.107	75	142000	72.4	0.01	–
CC1=C(N2CC2)C(=O)c2c([nH]c(C)c2C)C1=O	60	–	>50	–	10	–	–	–	–
CC1=C(N2CC2)C(=O)c2[nH]c(CO)c(C)c2C1=O	37	–	34	–	61	–	–	–	–
CC1=C(N2CC2)C(=O)c2c(CO)c(CO)n(C)c2C1=O	–	0	–	–	–	32600	–	–	–
O=C1C(N2CC2)=CC(=O)c2c1[nH]c1c2CCC1O (stereo not given)	–	30	–	0.0575	–	128000	2.57	0.00724	CC50 (NCI-H460 [8]): 1.78 µM
CC1=C(N2CC2)C(=O)c2c([nH]c3c2CCC3O)C1=O (stereo not given)	–	11.2	–	0.0214	–	147000	18.2	0.01	LC50 (NCI-H460 [8]): 0.851 µM
CC1=C(N2CC2)C(=O)c2c([nH]c(CO)c2CO)C1=O	>50	2	>50	0.0324	36	81500	2.88	0.01	LC50 (NCI-H460 [8]): 1.17 µM
CCOC(=O)c1[nH]c2c(c1CO)C(=O)C(N1CC1)=C(C)C2=O	–	5.6	–	0.0102	–	403000	2.04	0.01	CC50 (NCI-H460 [8]): 0.0871 µM
CC(=O)OCc1[nH]c2c(c1COC(C)=O)C(=O)C(C)=C(N1CC1)C2=O	>50	37	>50	0.178	74	158000	30.2	0.0355	CC50 (NCI-H460 [8]): 0.603 µM
CCOC(=O)c1[nH]c2c(c1CO)C(=O)C(N1CC1)=CC2=O	–	37	–	0.1	–	4.3e+06	1.62	0.01	LC50 (NCI-H460 [8]): 0.631 µM
